Calls of active or inactive are those of the source. No cut-off for these calls is given here.
Tests used:
Enterobacteriaceae [1] = assay: Antibacterial activity against NDM-1-producing Enterobacteriaceae isolate N3 after 16 to 20 hrs by broth microdilution method; type: functional
Method in brief: (§1)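 Broth microdilution per CLSI in cation-adjusted Mueller-Hinton broth; 4-6 h cultures (~10⁸ CFU/mL) diluted to ~10⁶ CFU/mL and mixed 1:1 with twofold dilutions of water-dissolved compound (256 to 0.5 µg/mL). Incubated 16-20 h at 37 °C; MIC read visually. Each concentration run in duplicate, whole experiment repeated at least twice. MRSA, KPC and NDM-1 strains were clinical isolates.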

[2] = Hemolytic activity in sheep RBC after 1 hr; type: ADME, cell-based, Ovis aries, Erythrocyte; conditions: sheep red blood cells (erythrocytes)
Method in brief: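 Sheep RBCs suspended at 5% in PBS; 150 µL added to 50 µL compound dilutions (5120 to 10 µg/mL series). Incubated 1 h at 37 °C, then centrifuged; supernatant absorbance read at 540 nm. Lysis (%) = (A−A0)/(Atotal−A0)×100, with untreated 5% RBC as A0 and 0.1% Triton X-100 as total.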

Escherichia coli [3] = assay: Induction of cytoplasmic membrane depolarization in Escherichia coli ATCC 25922 at 20 ug/ml measured every 2 mins for 12 mins by diSC35 staining based fluorescence assay; type: functional, organism-based
Method in brief: (§2)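 Mid-log cells (4–6 h) pelleted, washed and resuspended (~10^8 CFU/mL) in PBS for S. aureus, or in 5 mM HEPES, 5 mM glucose and 100 mM KCl (1:1:1) for E. coli. Preloaded with diSC35 (10 µM, 50 µL), 30 min for S. aureus and 40 min plus EDTA (200 µM, 50 µL) for E. coli. Baseline read 8 min (ex 622/em 670 nm), then compound added to 20 µg/mL final and read every 2 min for 12 min. Water control.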

Enterobacteriaceae [4] = assay: Antibacterial activity against NDM-1-producing Enterobacteriaceae isolate N9 after 16 to 20 hrs by broth microdilution method; type: functional; method in brief: as §1
Enterobacteriaceae [5] = assay: Antibacterial activity against NDM-1-producing Enterobacteriaceae isolate N4 after 16 to 20 hrs by broth microdilution method; type: functional; method in brief: as §1
Salmonella enterica = assay: Antibacterial activity against Salmonella enterica after 16 to 20 hrs by broth microdilution method; type: functional; method in brief: as §1
Staphylococcus aureus [6] = assay: Antibacterial activity against methicillin-resistant Staphylococcus aureus isolate M2 after 16 to 20 hrs by broth microdilution method; type: functional
Method in brief: (§3)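 CLSI broth microdilution in cation-adjusted Mueller-Hinton broth. A 4-6 h culture was diluted to about 10⁶ CFU/mL and mixed 1:1 with twofold compound dilutions (256–0.5 µg/mL before mixing) prepared from aqueous stocks. Plates were incubated at 37 °C for 16-20 h. Each concentration was tested in duplicate, and the experiment was repeated at least twice.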

Klebsiella pneumoniae [7] = assay: Antibacterial activity against carbapenemase-producing Klebsiella pneumoniae isolate K3 after 16 to 20 hrs by broth microdilution method; type: functional; method in brief: as §1
Staphylococcus aureus [8] = assay: Antibacterial activity against methicillin-resistant Staphylococcus aureus isolate M7 after 16 to 20 hrs by broth microdilution method; type: functional; method in brief: as §3
Enterococcus faecalis = assay: Antibacterial activity against Enterococcus faecalis after 16 to 20 hrs by broth microdilution method; type: functional; method in brief: as §1
Klebsiella pneumoniae [9] = assay: Antibacterial activity against carbapenemase-producing Klebsiella pneumoniae isolate K8 after 16 to 20 hrs by broth microdilution method; type: functional; method in brief: as §1
Staphylococcus aureus [10] = assay: Antibacterial activity against methicillin-resistant Staphylococcus aureus isolate M10 after 16 to 20 hrs by broth microdilution method; type: functional; method in brief: as §3
Klebsiella pneumoniae [11] = assay: Antibacterial activity against carbapenemase-producing Klebsiella pneumoniae isolate K4 after 16 to 20 hrs by broth microdilution method; type: functional; method in brief: as §1
Enterobacteriaceae [12] = assay: Antibacterial activity against NDM-1-producing Enterobacteriaceae isolate N5 after 16 to 20 hrs by broth microdilution method; type: functional; method in brief: as §1
Klebsiella pneumoniae [13] = assay: Antibacterial activity against carbapenemase-producing Klebsiella pneumoniae isolate K6 after 16 to 20 hrs by broth microdilution method; type: functional; method in brief: as §1
Enterobacteriaceae [14] = assay: Antibacterial activity against NDM-1-producing Enterobacteriaceae isolate N6 after 16 to 20 hrs by broth microdilution method; type: functional; method in brief: as §1
Enterobacteriaceae [15] = assay: Antibacterial activity against NDM-1-producing Enterobacteriaceae isolate N7 after 16 to 20 hrs by broth microdilution method; type: functional; method in brief: as §1
Enterobacteriaceae [16] = assay: Antibacterial activity against NDM-1-producing Enterobacteriaceae isolate N2 after 16 to 20 hrs by broth microdilution method; type: functional; method in brief: as §1
Klebsiella pneumoniae [17] = assay: Antibacterial activity against carbapenemase-producing Klebsiella pneumoniae isolate K9 after 16 to 20 hrs by broth microdilution method; type: functional; method in brief: as §1
Enterobacteriaceae [18] = assay: Antibacterial activity against NDM-1-producing Enterobacteriaceae isolate N8 after 16 to 20 hrs by broth microdilution method; type: functional; method in brief: as §1
Klebsiella pneumoniae [19] = assay: Antibacterial activity against carbapenemase-producing Klebsiella pneumoniae isolate K7 after 16 to 20 hrs by broth microdilution method; type: functional; method in brief: as §1
Staphylococcus aureus [20] = assay: Antibacterial activity against methicillin-resistant Staphylococcus aureus isolate M4 after 16 to 20 hrs by broth microdilution method; type: functional; method in brief: as §3
Enterobacteriaceae [21] = assay: Antibacterial activity against NDM-1-producing Enterobacteriaceae isolate N10 after 16 to 20 hrs by broth microdilution method; type: functional; method in brief: as §1
Klebsiella pneumoniae [22] = assay: Antibacterial activity against carbapenemase-producing Klebsiella pneumoniae isolate K1 after 16 to 20 hrs by broth microdilution method; type: functional; method in brief: as §1
Staphylococcus aureus [23] = assay: Antibacterial activity against methicillin-resistant Staphylococcus aureus isolate M9 after 16 to 20 hrs by broth microdilution method; type: functional; method in brief: as §3
Klebsiella pneumoniae [24] = assay: Antibacterial activity against carbapenemase-producing Klebsiella pneumoniae after 16 to 20 hrs by broth microdilution method; type: functional; method in brief: as §1
Escherichia coli [25] = assay: Induction of outer membrane permeabilization in Escherichia coli ATCC 25922 at 20 ug/ml measured every 2 mins for 12 mins by NPN staining based fluorescence assay; type: functional, organism-based
Method in brief: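 Mid-log E. coli (~10^8 CFU/mL) in black plates pre-incubated about 40 min with NPN (10 µM, 50 µL). Baseline read 8 min (ex 350/em 420 nm), then compound added to 20 µg/mL final and fluorescence followed every 2 min for 12 min. Water-treated control.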

Klebsiella pneumoniae [26] = assay: Antibacterial activity against carbapenemase-producing Klebsiella pneumoniae isolate K2 after 16 to 20 hrs by broth microdilution method; type: functional; method in brief: as §1
Klebsiella pneumoniae [27] = assay: Antibacterial activity against carbapenemase-producing Klebsiella pneumoniae isolate K5 after 16 to 20 hrs by broth microdilution method; type: functional; method in brief: as §1
Staphylococcus aureus [28] = assay: Antibacterial activity against Staphylococcus aureus ATCC 29213 after 16 to 20 hrs by broth microdilution method; type: functional; method in brief: as §3
Klebsiella pneumoniae [29] = assay: Antibacterial activity against carbapenemase-producing Klebsiella pneumoniae isolate K10 after 16 to 20 hrs by broth microdilution method; type: functional; method in brief: as §1
Staphylococcus aureus [30] = assay: Antibacterial activity against methicillin-resistant Staphylococcus aureus isolate M5 after 16 to 20 hrs by broth microdilution method; type: functional; method in brief: as §3
Escherichia coli [31] = assay: Antibacterial activity against Escherichia coli ATCC 25922 after 16 to 20 hrs by broth microdilution method; type: functional; method in brief: as §1
Staphylococcus aureus [32] = assay: Antibacterial activity against methicillin-resistant Staphylococcus aureus isolate M1 after 16 to 20 hrs by broth microdilution method; type: functional; method in brief: as §3
Staphylococcus aureus [33] = assay: Antibacterial activity against methicillin-resistant Staphylococcus aureus isolate M8 after 16 to 20 hrs by broth microdilution method; type: functional; method in brief: as §3
Staphylococcus aureus [34] = assay: Antibacterial activity against methicillin-resistant Staphylococcus aureus after 16 to 20 hrs by broth microdilution method; type: functional; method in brief: as §3
Enterobacteriaceae [35] = assay: Antibacterial activity against NDM-1-producing Enterobacteriaceae after 16 to 20 hrs by broth microdilution method; type: functional; method in brief: as §1
Staphylococcus aureus [36] = assay: Antibacterial activity against methicillin-resistant Staphylococcus aureus isolate M6 after 16 to 20 hrs by broth microdilution method; type: functional; method in brief: as §3
Enterobacteriaceae [37] = assay: Antibacterial activity against NDM-1-producing Enterobacteriaceae isolate N1 after 16 to 20 hrs by broth microdilution method; type: functional; method in brief: as §1
Staphylococcus aureus [38] = assay: Induction of cytoplasmic membrane depolarization in Staphylococcus aureus ATCC 29213 at 20 ug/ml measured every 2 mins for 12 mins by diSC35 staining based fluorescence assay; type: functional, organism-based; method in brief: as §2
Escherichia coli [39] = assay: Induction of inner membrane permeabilization in Escherichia coli ATCC 25922 at 20 ug/ml measured every 2 mins for 12 mins by propidium iodide staining based fluorescence assay; type: functional, organism-based
Method in brief: (§4)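 Mid-log cells (~10^8 CFU/mL) pre-incubated with propidium iodide (10 µM, 50 µL), 30 min for S. aureus and 40 min for E. coli. Fluorescence (ex 535/em 617 nm) read for 8 min, then compound added to 20 µg/mL final and monitored every 2 min for 12 min. Water-treated control.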

Staphylococcus aureus [40] = assay: Antibacterial activity against methicillin-resistant Staphylococcus aureus isolate M3 after 16 to 20 hrs by broth microdilution method; type: functional; method in brief: as §3
Staphylococcus aureus [41] = assay: Induction of inner membrane permeabilization in Staphylococcus aureus ATCC 29213 at 20 ug/ml measured every 2 mins for 12 mins by propidium iodide staining based fluorescence assay; type: functional, organism-based; method in brief: as §4

## CCCCCCCCN(CCCCCCCC)C(=O)[C@H](N)CO.Cl
Enterobacteriaceae [1]
  MIC: 16 µg/mL
[2]
  HC50 at 1 h: 367 µg/mL
Escherichia coli [3]
  Activity: Active
Enterobacteriaceae [4]
  MIC: 16 µg/mL
Enterobacteriaceae [5]
  MIC: 16 µg/mL
Salmonella enterica
  MIC: 8 µg/mL
Staphylococcus aureus [6]
  MIC: 4 µg/mL
Klebsiella pneumoniae [7]
  MIC: 32 µg/mL
Staphylococcus aureus [8]
  MIC: 4 µg/mL
Enterococcus faecalis
  MIC: 4 µg/mL
Klebsiella pneumoniae [9]
  MIC: 32 µg/mL
Staphylococcus aureus [10]
  MIC: 4 µg/mL
Klebsiella pneumoniae [11]
  MIC: 32 µg/mL
Enterobacteriaceae [12]
  MIC: 16 µg/mL
Klebsiella pneumoniae [13]
  MIC: 32 µg/mL
Enterobacteriaceae [14]
  MIC: 16 µg/mL
Enterobacteriaceae [15]
  MIC: 32 µg/mL
Enterobacteriaceae [16]
  MIC: 16 µg/mL
Klebsiella pneumoniae [17]
  MIC: 32 µg/mL
Enterobacteriaceae [18]
  MIC: 32 µg/mL
Klebsiella pneumoniae [19]
  MIC: 32 µg/mL
Staphylococcus aureus [20]
  MIC: 4 µg/mL
Enterobacteriaceae [21]
  MIC: 16 µg/mL
Klebsiella pneumoniae [22]
  MIC: 32 µg/mL
Staphylococcus aureus [23]
  MIC: 4 µg/mL
Klebsiella pneumoniae [24]
  MIC: 32 µg/mL
Escherichia coli [25]
  Activity: Active
Klebsiella pneumoniae [26]
  MIC: 32 µg/mL
Klebsiella pneumoniae [27]
  MIC: 32 µg/mL
Staphylococcus aureus [28]
  MIC: 4 µg/mL
Klebsiella pneumoniae [29]
  MIC: 32 µg/mL
Staphylococcus aureus [30]
  MIC: 4 µg/mL
Escherichia coli [31]
  MIC: 8 µg/mL
Staphylococcus aureus [32]
  MIC: 4 µg/mL
Staphylococcus aureus [33]
  MIC: 4 µg/mL
Staphylococcus aureus [34]
  MIC: 4 µg/mL
Enterobacteriaceae [35]
  MIC: 16 µg/mL
Staphylococcus aureus [36]
  MIC: 4 µg/mL
Enterobacteriaceae [37]
  MIC: 32 µg/mL
Staphylococcus aureus [38]
  Activity: Active
Escherichia coli [39]
  Activity: Active
Staphylococcus aureus [40]
  MIC: 4 µg/mL
Staphylococcus aureus [41]
  Activity: Active

## CCCCCCCCN(CCCCCCCC)C(=O)[C@H](C)N.Cl
Enterobacteriaceae [1]
  MIC: 64 µg/mL
[2]
  HC50 at 1 h: 306 µg/mL
Escherichia coli [3]
  Activity: Active
Enterobacteriaceae [4]
  MIC: 64 µg/mL
Enterobacteriaceae [5]
  MIC: 64 µg/mL
Salmonella enterica
  MIC: 32 µg/mL
Staphylococcus aureus [6]
  MIC: 4 µg/mL
Klebsiella pneumoniae [7]
  MIC: 16 µg/mL
Staphylococcus aureus [8]
  MIC: 4 µg/mL
Enterococcus faecalis
  MIC: 8 µg/mL
Klebsiella pneumoniae [9]
  MIC: 16 µg/mL
Staphylococcus aureus [10]
  MIC: 4 µg/mL
Klebsiella pneumoniae [11]
  MIC: 32 µg/mL
Enterobacteriaceae [12]
  MIC: 64 µg/mL
Klebsiella pneumoniae [13]
  MIC: 32 µg/mL
Enterobacteriaceae [14]
  MIC: 64 µg/mL
Enterobacteriaceae [15]
  MIC: 64 µg/mL
Enterobacteriaceae [16]
  MIC: 64 µg/mL
Klebsiella pneumoniae [17]
  MIC: 16 µg/mL
Enterobacteriaceae [18]
  MIC: 64 µg/mL
Klebsiella pneumoniae [19]
  MIC: 32 µg/mL
Staphylococcus aureus [20]
  MIC: 4 µg/mL
Enterobacteriaceae [21]
  MIC: 64 µg/mL
Klebsiella pneumoniae [22]
  MIC: 16 µg/mL
Staphylococcus aureus [23]
  MIC: 4 µg/mL
Klebsiella pneumoniae [24]
  MIC: 16 µg/mL
Escherichia coli [25]
  Activity: Active
Klebsiella pneumoniae [26]
  MIC: 16 µg/mL
Klebsiella pneumoniae [27]
  MIC: 32 µg/mL
Staphylococcus aureus [28]
  MIC: 4 µg/mL
Klebsiella pneumoniae [29]
  MIC: 16 µg/mL
Staphylococcus aureus [30]
  MIC: 4 µg/mL
Escherichia coli [31]
  MIC: 4 µg/mL
Staphylococcus aureus [32]
  MIC: 4 µg/mL
Staphylococcus aureus [33]
  MIC: 4 µg/mL
Staphylococcus aureus [34]
  MIC: 4 µg/mL
Enterobacteriaceae [35]
  MIC: 64 µg/mL
Staphylococcus aureus [36]
  MIC: 4 µg/mL
Enterobacteriaceae [37]
  MIC: 64 µg/mL
Staphylococcus aureus [38]
  Activity: Active
Escherichia coli [39]
  Activity: Active
Staphylococcus aureus [40]
  MIC: 4 µg/mL
Staphylococcus aureus [41]
  Activity: Active
